For 15 compounds, EC50, IC50 and K bind results are on record in ChEMBL document CHEMBL1123777 (J Med Chem, 1987).

Structures are written as SMILES. Bounds are passed on as bounds.

The species named for one test is Oryctolagus cuniculus. Briefly: Ability to relax the electrically stimulated rabbit ear artery was determined. The test is classed as functional. The procedure, abridged: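 Isolated, perfused rabbit ear artery under electrical stimulation; inhibition of the neurogenic response taken as the D-2 agonist read-out. Concentration–response curves were also run in the presence of (S)-sulpiride at several nM concentrations. Points are mean ± SEM of at least four experiments.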

In test [1] the target is T1, D(1A) dopamine receptor (Rattus norvegicus, UniProt P18901). Briefly: Dopamine receptor D1 agonist efficacy was measured with stimulation of dopamine-sensitive rat adenylate cyclase in caudate membranes. Partial agonist, maximum effect 60% of dopamine maximum effect. Format: functional, cell membranes, Membrane.
For another test, the target named is D(2) dopamine receptor (Bos taurus, UniProt P20288). Briefly: Displacement of [3H]spiroperidol from homogenized bovine pituitary Dopamine receptor D2.
Test [2] concerns the target D(1A) dopamine receptor (Rattus norvegicus) (UniProt P18901). Particulars: Striatum; call rule not given here.
Test [3] has the same target. Particulars: Striatum. The source holds these as a separate data set.
For test [4], the target named is T1, D(1A) dopamine receptor. Briefly: Dopamine receptor D1 agonist efficacy was measured with stimulation of dopamine-sensitive rat adenylate cyclase in caudate membranes. The test is classed as functional, cell membranes, Membrane.
Test [5] deals with T1, D(1A) dopamine receptor. The test is described as follows: Dopamine D1 agonist efficacy was measured with stimulation of dopamine-sensitive rat adenylate cyclase in caudate membranes. Format: functional, cell membranes, Membrane.
For test [6], the target named is T1, D(1A) dopamine receptor. Briefly: Dopamine receptor D1 agonist efficacy was measured with stimulation of dopamine-sensitive rat adenylate cyclase in caudate membranes; NS means not significant. The test is classed as functional, cell membranes, Membrane.
Test [7] concerns the target T1, D(1A) dopamine receptor. The test is described as follows: Dopamine receptor D1 agonist efficacy was measured with stimulation of dopamine-sensitive rat adenylate cyclase in caudate membranes. Partial agonist, maximum effect 59% of dopamine maximum effect. Format: functional, cell membranes, Membrane.

D(1A) dopamine receptor (Rattus norvegicus), sequence (P18901 whole entry): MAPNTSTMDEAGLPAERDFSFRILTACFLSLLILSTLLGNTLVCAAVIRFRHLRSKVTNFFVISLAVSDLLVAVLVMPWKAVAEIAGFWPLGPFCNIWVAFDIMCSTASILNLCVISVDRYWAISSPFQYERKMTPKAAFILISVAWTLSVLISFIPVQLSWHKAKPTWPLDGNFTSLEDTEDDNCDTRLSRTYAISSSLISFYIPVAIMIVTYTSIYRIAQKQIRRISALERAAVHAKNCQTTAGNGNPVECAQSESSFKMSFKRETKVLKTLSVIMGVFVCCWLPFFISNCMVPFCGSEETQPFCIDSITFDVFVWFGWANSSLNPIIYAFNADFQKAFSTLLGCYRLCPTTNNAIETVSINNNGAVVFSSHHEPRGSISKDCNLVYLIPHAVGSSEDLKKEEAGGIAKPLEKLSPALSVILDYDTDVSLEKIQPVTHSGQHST
T1 sequence (P18901 whole entry): as above
D(2) dopamine receptor, sequence (P20288 whole entry): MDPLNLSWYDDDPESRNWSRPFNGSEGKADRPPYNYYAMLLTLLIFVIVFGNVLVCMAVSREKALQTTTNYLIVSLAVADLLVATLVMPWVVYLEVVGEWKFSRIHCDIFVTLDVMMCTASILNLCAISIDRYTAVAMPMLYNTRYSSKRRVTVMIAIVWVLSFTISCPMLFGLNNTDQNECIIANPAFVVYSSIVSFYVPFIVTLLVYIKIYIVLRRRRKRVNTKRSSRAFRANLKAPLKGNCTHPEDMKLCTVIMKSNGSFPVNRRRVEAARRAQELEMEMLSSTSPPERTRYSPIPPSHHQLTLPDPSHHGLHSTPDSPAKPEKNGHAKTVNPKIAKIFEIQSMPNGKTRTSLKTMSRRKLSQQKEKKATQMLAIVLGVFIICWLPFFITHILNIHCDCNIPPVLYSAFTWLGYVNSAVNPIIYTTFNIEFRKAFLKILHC

As to `NCCc1ccc(O)c2nc(O)sc12`, the results for the EC50 in the test filed under Oryctolagus cuniculus and at D(1A) dopamine receptor [1] were 30 nM and 295 nM, respectively. Also, at D(2) dopamine receptor, the IC50 (in general, the concentration that gives 50% inhibition) was 2000 nM. This compound registered a K bind in test [2] of 9 nM.
`Oc1ccc(C2CNCCc3c2cc(O)c(O)c3Cl)cc1` (configuration not stated) [FENOLDOPAM]: a half-maximal effect in the test filed under Oryctolagus cuniculus (EC50) was put at 1200 nM. The K bind in [3] is 3 nM.
Take `CNCCc1ccc(O)c2nc(O)sc12`: in the test listed under Oryctolagus cuniculus, the EC50 (usually the concentration at which the effect is half-maximal) came to 6 nM.
Still for that read-out and setting: the same measure for `NCCc1ccc(O)c(O)c1` [DOPAMINE]: 76 nM.
The compound `CCCN(CCC)CCc1ccc(O)c2nc(O)sc12` registered an EC50 in the test listed under Oryctolagus cuniculus of 0.028 nM. In addition, on D(2) dopamine receptor, the IC50 is 49 nM.
Take `CCCN(CCC)CCc1ccc(O)c(O)c1`: the figures for the half-maximal effective concentration (EC50) in the test filed under Oryctolagus cuniculus and on D(1A) dopamine receptor [4] were 80 nM and 12500 nM, respectively.
In turn, `CCCN(CCC)CCc1c(Cl)cc(O)c2nc(O)sc12` registered a concentration for a half-maximal effect (EC50) in the test listed under Oryctolagus cuniculus of 50 nM.
For `CCCN(CCC)CCc1ccc(O)c2[nH]c(O)nc12`, the EC50 in the test filed under Oryctolagus cuniculus came to 9 nM. Moreover, at D(2) dopamine receptor, the IC50 is 1000 nM.
For the compound `CCCN(CCC)CCc1ccc(O)c2c1CC(=O)N2` [SKF-89124A], the figures for the EC50 in the test listed under Oryctolagus cuniculus and on D(1A) dopamine receptor [5] were 1.8 nM and 20000 nM, respectively. Moreover, the half-inhibitory concentration (IC50) on D(2) dopamine receptor turned out to be 530 nM.
For the compound `CCCN(CCC)CCc1cccc2c1CC(=O)N2` [ROPINIROLE], the concentration for half-maximal inhibition (IC50) at D(2) dopamine receptor turned out to be 6810 nM.
In the case of `NCCc1cccc2nc(O)sc12`, the EC50 in the test filed under Oryctolagus cuniculus was 1000 nM; on D(1A) dopamine receptor [6] it was “Not Active”. Besides, the IC50 on D(2) dopamine receptor is over 10000 nM.
On D(2) dopamine receptor, `NCCc1ccc(O)c2c1CC(=O)N2` came in with an IC50 of 4850 nM. In addition, the K bind in test [3] came out at 700 nM. At D(1A) dopamine receptor [7], this compound showed an EC50 of 4650 nM.
With `CCCN(CCC)CCc1ccc(O)c2c1C(=O)C(=O)N2`, the EC50 is 7 nM in the test filed under Oryctolagus cuniculus and “Not Active” at D(1A) dopamine receptor [6]. At D(2) dopamine receptor, this compound gave an IC50 of 560 nM.
In the test listed under Oryctolagus cuniculus, `CCCN(CCC)CCc1cccc2nc(O)sc12` returned an EC50 of 28 nM. The same compound gave an IC50 on D(2) dopamine receptor of 1000 nM.
With `CCCN(CCC)CCc1ccc(O)c2nc(O)oc12`, the EC50 in the test listed under Oryctolagus cuniculus stood at 8 nM. This compound registered an IC50 on D(2) dopamine receptor of 1200 nM.
